For 25 compounds, GI50 results are on record in ChEMBL document CHEMBL1177810, “Acid-catalyzed synthesis of 10-substituted triazolyl artemisinins and their growth inhibitory activity against various cancer cells” (2010).

One assay has as its system SiHa. In words: Cytotoxicity against human SiHa cells after 72 hrs by MTT assay. It is filed as functional. An outline of the steps:
(§1)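 Cells seeded at 5×10^3 per well in DMEM with 10% FBS, preincubated 4 h, then exposed to serial dilutions for 72 h. MTT at 1 mg/mL added for 4 h at 37 °C, formazan dissolved in DMSO, absorbance read at 570 nm. Triplicate assays; GI50 from non-linear regression of sigmoidal dose-response curves.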
On the technique in general: Formazan colour is commonly taken as a measure of viable cells.

Another assay relates to DLD-1. In words: Cytotoxicity against human DLD1 cells after 72 hrs by MTT assay. The format is functional. The settings on record: DLD-1, 72 h. In outline:
as §1

Assay [1] can be described thus: Cytotoxicity against human U87 cells after 72 hrs by MTT assay. It is filed as functional, U-87MG ATCC. The note with it: U-87 MG. In outline:
as §1

For another assay, the system named is HeLa. Put plainly: Cytotoxicity against human HeLa cells after 72 hrs by MTT assay. It is filed as functional. In outline:
as §1

A short description of assay [2]: Cytotoxicity against human A172 cells after 72 hrs by MTT assay. The format is functional. The note with it: A 172, 72 h. In outline:
as §1

The subject of another assay is B16. In words: Cytotoxicity against mouse B16 cells after 72 hrs by MTT assay. The settings on record: B16, 72 h. It is filed as functional. In outline:
as §1

Take `COc1ccc(-c2cnnn2[C@@H]2O[C@@H]3O[C@]4(C)CC[C@H]5[C@H](C)CC[C@@H]([C@H]2C)[C@@]35OO4)cc1`: the GI50 (in general, the concentration giving 50% growth inhibition) amounted to 240 nM in the assay with SiHa; 880 nM with DLD-1; 230 nM in assay [1]; 90 nM with HeLa; 210 nM in assay [2]; 290 nM in the assay with B16.
In the case of `C[C@@H]1[C@@H](n2cc(-c3ccc(F)cc3)nn2)O[C@@H]2O[C@]3(C)CC[C@H]4[C@H](C)CC[C@@H]1[C@@]24OO3`, the GI50 with SiHa stood at 960 nM; in the assay with DLD-1 it was 2150 nM; in assay [1] it was 630 nM; in the assay on HeLa it was 410 nM; in assay [2] it was 560 nM; with B16 it was 840 nM.
As to `CCCCCc1ccc(-c2cn([C@H]3O[C@@H]4O[C@]5(C)CC[C@H]6[C@H](C)CC[C@@H]([C@@H]3C)[C@@]46OO5)nn2)cc1`, the GI50 is 440 nM in the assay with SiHa; 840 nM in the assay on DLD-1; 270 nM in assay [1]; 240 nM with HeLa; 260 nM in assay [2]; 340 nM in the assay on B16.
On to `C[C@H]1[C@H](n2nncc2-c2ccc(F)cc2)O[C@@H]2O[C@]3(C)CC[C@H]4[C@H](C)CC[C@@H]1[C@@]24OO3`, for which the GI50 was found to be 80 nM in the assay with SiHa; 310 nM with DLD-1; 90 nM in assay [1]; 60 nM with HeLa; 80 nM in assay [2]; 770 nM with B16.
In the case of `CCCCCc1ccc(-c2cn([C@@H]3O[C@@H]4O[C@]5(C)CC[C@H]6[C@H](C)CC[C@@H]([C@H]3C)[C@@]46OO5)nn2)cc1`, the concentration for 50% growth inhibition (GI50) was determined as 80 nM in the assay with SiHa; 140 nM in the assay with DLD-1; 70 nM in assay [1]; 90 nM in the assay with HeLa; 70 nM in assay [2]; 70 nM with B16.
Take `C[C@H]1[C@H](n2nncc2-c2cc(F)cc(F)c2)O[C@@H]2O[C@]3(C)CC[C@H]4[C@H](C)CC[C@@H]1[C@@]24OO3`: the GI50 stood at 70 nM with SiHa; 170 nM with DLD-1; 170 nM in assay [1]; 80 nM in the assay on HeLa; 100 nM in assay [2]; 100 nM in the assay on B16.
Consider `C[C@H]1[C@H](n2nncc2-c2ccccc2C(F)(F)F)O[C@@H]2O[C@]3(C)CC[C@H]4[C@H](C)CC[C@@H]1[C@@]24OO3`, for which the GI50 is 80 nM in the assay on SiHa; 170 nM with DLD-1; 80 nM in assay [1]; 70 nM in the assay on HeLa; 80 nM in assay [2]; 80 nM in the assay with B16.
Consider `Cc1ccc(-c2cn([C@H]3O[C@@H]4O[C@]5(C)CC[C@H]6[C@H](C)CC[C@@H]([C@@H]3C)[C@@]46OO5)nn2)cc1`, for which the GI50 was determined as 1580 nM in the assay with SiHa; 160 nM in the assay on DLD-1; 1340 nM in assay [1]; 730 nM in the assay on HeLa; 1740 nM in assay [2]; 700 nM in the assay on B16.
In the case of `Cc1ccc(-c2cn([C@@H]3O[C@@H]4O[C@]5(C)CC[C@H]6[C@H](C)CC[C@@H]([C@H]3C)[C@@]46OO5)nn2)cc1`, the GI50 in the assay on SiHa was found to be 120 nM; with DLD-1, 400 nM; in assay [1] it was 280 nM; in the assay on HeLa, 110 nM; in assay [2], 90 nM; with B16, 120 nM.
As for `C[C@@H]1[C@@H](n2cc(-c3ccccc3C(F)(F)F)nn2)O[C@@H]2O[C@]3(C)CC[C@H]4[C@H](C)CC[C@@H]1[C@@]24OO3`, the GI50 came out at 620 nM with SiHa; 1070 nM in the assay on DLD-1; 530 nM in assay [1]; 350 nM in the assay on HeLa; 400 nM in assay [2]; 480 nM in the assay with B16.
On to `COc1ccc(-c2cn([C@@H]3O[C@@H]4O[C@]5(C)CC[C@H]6[C@H](C)CC[C@@H]([C@H]3C)[C@@]46OO5)nn2)cc1`, for which the GI50 in the assay on SiHa came to 360 nM; in the assay on DLD-1, 490 nM; in assay [1], 390 nM; in the assay with HeLa, 130 nM; in assay [2] it was 300 nM; in the assay on B16, 130 nM.
On to `CC(=O)O[C@H]1C(=O)[C@@]2(C)[C@H]([C@H](OC(=O)c3ccccc3)[C@]3(O)C[C@H](OC(=O)[C@H](O)[C@@H](NC(=O)c4ccccc4)c4ccccc4)C(C)=C1C3(C)C)[C@]1(OC(C)=O)CO[C@@H]1C[C@@H]2O` [PACLITAXEL], for which the 50% growth inhibitory concentration (GI50) was determined as 30 nM in the assay with SiHa; 10 nM with DLD-1; 20 nM in assay [1]; 20 nM in the assay with HeLa; 10 nM in assay [2]; 10 nM in the assay with B16.
In the case of `C[C@H]1[C@H](n2cc(-c3cc(F)cc(F)c3)nn2)O[C@@H]2O[C@]3(C)CC[C@H]4[C@H](C)CC[C@@H]1[C@@]24OO3`, the GI50 came out at 120 nM in the assay on SiHa; 300 nM in the assay with DLD-1; 130 nM in assay [1]; 50 nM in the assay with HeLa; 140 nM in assay [2]; 130 nM with B16.
`C[C@H]1[C@H](n2cc(-c3cccc(Cl)c3)nn2)O[C@@H]2O[C@]3(C)CC[C@H]4[C@H](C)CC[C@@H]1[C@@]24OO3`: the concentration for 50% growth inhibition (GI50) amounted to 240 nM in the assay on SiHa; 290 nM with DLD-1; 250 nM in assay [1]; 90 nM in the assay on HeLa; 310 nM in assay [2]; 210 nM in the assay with B16.
As to `Cc1ccc(-c2cnnn2[C@@H]2O[C@@H]3O[C@]4(C)CC[C@H]5[C@H](C)CC[C@@H]([C@H]2C)[C@@]35OO4)cc1`, the GI50 worked out at 190 nM in the assay on SiHa; 290 nM with DLD-1; 110 nM in assay [1]; 40 nM in the assay on HeLa; 100 nM in assay [2]; 110 nM with B16.
With `C[C@@H]1[C@@H](n2cc(-c3cccc(Cl)c3)nn2)O[C@@H]2O[C@]3(C)CC[C@H]4[C@H](C)CC[C@@H]1[C@@]24OO3`, the GI50 was determined as 410 nM in the assay on SiHa; 1170 nM in the assay with DLD-1; 350 nM in assay [1]; 210 nM with HeLa; 330 nM in assay [2]; 280 nM in the assay on B16.
For `CCCCCc1ccc(-c2cnnn2[C@@H]2O[C@@H]3O[C@]4(C)CC[C@H]5[C@H](C)CC[C@@H]([C@H]2C)[C@@]35OO4)cc1`, the GI50 was 100 nM in the assay with SiHa; 220 nM with DLD-1; 90 nM in assay [1]; 40 nM in the assay on HeLa; 80 nM with B16.
On to `COc1ccc(-c2cn([C@H]3O[C@@H]4O[C@]5(C)CC[C@H]6[C@H](C)CC[C@@H]([C@@H]3C)[C@@]46OO5)nn2)cc1`, for which the GI50 with SiHa stood at 70 nM; in the assay with DLD-1, 220 nM; in assay [1], 70 nM; with HeLa it was 100 nM; in assay [2] it was 70 nM; with B16 it was 100 nM.
For the compound `C[C@@H]1[C@@H](n2cc(-c3cc(F)cc(F)c3)nn2)O[C@@H]2O[C@]3(C)CC[C@H]4[C@H](C)CC[C@@H]1[C@@]24OO3`, the 50% growth inhibitory concentration (GI50) in the assay on SiHa was 460 nM; with DLD-1, 1280 nM; in assay [1] it was 450 nM; in the assay on HeLa, 240 nM; in assay [2] it was 540 nM; in the assay on B16 it was 700 nM.
Take `C[C@H]1[C@H](n2cc(-c3ccccc3C(F)(F)F)nn2)O[C@@H]2O[C@]3(C)CC[C@H]4[C@H](C)CC[C@@H]1[C@@]24OO3`: the GI50 amounted to 320 nM with SiHa; 2380 nM in the assay with DLD-1; 290 nM in assay [1]; 190 nM with HeLa; 290 nM in assay [2]; 340 nM in the assay on B16.
Take `C[C@H]1[C@H](n2cc(-c3ccccc3)nn2)O[C@@H]2O[C@]3(C)CC[C@H]4[C@H](C)CC[C@@H]1[C@@]24OO3`: the GI50 turned out to be 730 nM with SiHa; 930 nM in the assay with DLD-1; 500 nM in assay [1]; 580 nM with HeLa; 570 nM in assay [2]; 780 nM in the assay with B16.
Take `C[C@H]1[C@H](n2nncc2-c2cccc(Cl)c2)O[C@@H]2O[C@]3(C)CC[C@H]4[C@H](C)CC[C@@H]1[C@@]24OO3`: the GI50 with SiHa was 160 nM; with DLD-1, 40 nM; in assay [1] it was 100 nM; in the assay on HeLa, 60 nM; in assay [2], 130 nM; in the assay with B16, 100 nM.
Take `C[C@H]1[C@H](n2cc(-c3ccc(F)cc3)nn2)O[C@@H]2O[C@]3(C)CC[C@H]4[C@H](C)CC[C@@H]1[C@@]24OO3`: the GI50 came out at 140 nM in the assay on SiHa; 480 nM in the assay on DLD-1; 160 nM in assay [1]; 50 nM with HeLa; 130 nM in assay [2]; 110 nM in the assay on B16.
In the case of `C[C@@H]1[C@@H](n2cc(-c3ccccc3)nn2)O[C@@H]2O[C@]3(C)CC[C@H]4[C@H](C)CC[C@@H]1[C@@]24OO3`, the GI50 with SiHa turned out to be 140 nM; with DLD-1 it was 280 nM; in assay [1], 150 nM; in the assay with HeLa, 30 nM; in assay [2], 110 nM; in the assay on B16, 200 nM.
On to `C[C@H]1[C@H](n2nncc2-c2ccccc2)O[C@@H]2O[C@]3(C)CC[C@H]4[C@H](C)CC[C@@H]1[C@@]24OO3`, for which the concentration for 50% growth inhibition (GI50) with SiHa was determined as 140 nM; in the assay on DLD-1, 600 nM; in assay [1], 200 nM; in the assay with HeLa it was 40 nM; in assay [2], 150 nM; in the assay on B16, 220 nM.
